Assay results published in ChEMBL document CHEMBL1138562, “2,3-Disubstituted-1,4-naphthoquinones, 12H-benzo[b]phenothiazine-6,11-diones and related compounds: synthesis and biological evaluation as potential antiproliferative and antifungal agents” (2009).
In brackets after ≈: the same amount, converted by molar mass. Activity calls are given as the source filed them. The calls are words filed in the database; no cut-off is given here.

Assays:
[1] = test system: Trichophyton mentagrophytes; experiment: Antifungal activity against Trichophyton mentagrophytes after 96 hrs by micro broth dilution method; format: functional
Procedure, shortened: (§1)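 Micro broth dilution per NCCLS in RPMI 1640 buffered with MOPS. Inoculum 1-5 × 10³ cells/mL. Plates kept in a moist chamber at 35 °C. Absorbance read at 492 nm after 48 h (C. albicans, C. parapsilosis), 72 h (A. fumigatus, S. schenckii, C. neoformans) or 96 h (T. mentagrophytes). MIC taken as 90% growth inhibition versus control.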

Sporothrix schenckii = experiment: Antifungal activity against Sporothrix schenckii after 72 hrs by micro broth dilution method; format: functional; procedure, shortened: as §1
Cryptococcus neoformans = experiment: Antifungal activity against Cryptococcus neoformans after 72 hrs by micro broth dilution method; format: functional; procedure, shortened: as §1
Candida albicans = experiment: Antifungal activity against Candida albicans after 48 hrs by micro broth dilution method; format: functional; procedure, shortened: as §1
HeLa [2] = experiment: Antiproliferative activity against human HeLa cells at 20 uM after 24 hrs by sulforhodamine B assay; format: functional
Procedure, shortened: (§2)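 HeLa cells grown in Eagle's MEM with 10% FBS at 37 °C under 5% CO2. Seeded at 1 × 10⁵ cells/mL and medium replaced after 24 h. Compounds added from DMSO stocks (final DMSO below 0.1%; DMSO vehicle as control) for one cell cycle (24 h). Cells stained with 0.4% sulforhodamine B and protein-bound dye read at 560 nm.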

Aspergillus fumigatus = experiment: Antifungal activity against Aspergillus fumigatus after 72 hrs by micro broth dilution method; format: functional; procedure, shortened: as §1
Candida parapsilosis = experiment: Antifungal activity against Candida parapsilosis ATCC 22019 after 48 hrs by micro broth dilution method; format: functional; conditions: Lodderomyces parapsilosis, ATCC 22019, 48 h; procedure, shortened: as §1
HeLa [3] = experiment: Antiproliferative activity against human HeLa cells at 5 uM after 24 hrs by sulforhodamine B assay; format: functional; procedure, shortened: as §2
HeLa [4] = experiment: Antiproliferative activity against human HeLa cells at 1 uM after 24 hrs by sulforhodamine B assay; format: functional; procedure, shortened: as §2
HeLa [5] = experiment: Antiproliferative activity against human HeLa cells at 34 uM after 24 hrs by sulforhodamine B assay; format: functional
HeLa [6] = experiment: Induction of apoptosis in human HeLa cells at 5 uM after 24 hrs by annexin 5-propidium iodide staining mathod; format: functional, cell-based
Procedure, shortened: (§3)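 HeLa cells grown on coverslips at 5 × 10⁴ cells/mL and incubated 24 h with 5 µM compound. Stained with FITC-Annexin V (early apoptosis) and propidium iodide (late apoptosis/necrosis) using a kit. Imaged by DIC for morphology and by fluorescence.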

HeLa [7] = experiment: Induction of apoptosis in human HeLa cells assessed as morphological changes at 5 uM after 24 hrs by differential interference contrast microscopy; format: functional, cell-based; procedure, shortened: as §3
HeLa [8] = experiment: Induction of apoptosis in human HeLa cells assessed as blockade of cell cycle progression at mitosis after 24 hrs; format: functional, cell-based
Procedure, shortened: (§4)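 HeLa cells grown on coverslips and exposed 24 h to compound (5, 10, 20 µM or none). Microtubules stained with mouse anti-α-tubulin and FITC anti-mouse IgG, chromosomes with DAPI. Mitotic cells scored by fluorescence microscopy.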

HeLa [9] = experiment: Induction of apoptosis in human HeLa cells assessed as cell population at mitosis at 5 uM after 24 hrs; format: functional; procedure, shortened: as §4
HeLa [10] = experiment: Induction of apoptosis in human HeLa cells assessed as cell population at mitosis at 20 uM after 24 hrs; format: functional; procedure, shortened: as §4
HeLa [11] = experiment: Induction of apoptosis in human HeLa cells assessed as cell population at mitosis at 10 uM after 24 hrs; format: functional; procedure, shortened: as §4

| Molecule | MIC [1] [µg/mL] | MIC (Sporothrix schenckii) [µg/mL] | MIC (Cryptococcus neoformans) [µg/mL] | MIC (Candida albicans) [µg/mL] | inhibition at 20 µM (HeLa [2]) [%] | MIC (Aspergillus fumigatus) [µg/mL] | MIC (Candida parapsilosis) [µg/mL] | inhibition at 5 µM (HeLa [3]) [%] | inhibition at 1 µM (HeLa [4]) [%] | inhibition at 34 µM (HeLa [5]) [%] | Activity (HeLa [6]) | Activity (HeLa [7]) | Activity (HeLa [8]) | Activity (HeLa [9]) [%] | Activity (HeLa [10]) [%] | Activity (HeLa [11]) [%] |
| --- | --- | --- | --- | --- | --- | --- | --- | --- | --- | --- | --- | --- | --- | --- | --- | --- |
| O=C1C(Sc2cccc3ccccc23)=C(Sc2cccc3ccccc23)C(=O)c2ccccc21 | > 50 | > 50 | > 50 | > 50 | 46 | > 50 | > 50 | 30 | 22 |  |  |  |  |  |  |  |
| COc1ccc2c(c1OC)C(=O)O[C@@H]2[C@H]1c2c(cc3c(c2OC)OCO3)CCN1C [NOSCAPINE] |  |  |  |  |  |  |  |  |  | 50 |  |  |  |  |  |  |
| O=C1C(Cl)=C(Sc2ccccc2)C(=O)c2ccccc21 | 1.56 (≈ 5.19 µM) | 1.56 (≈ 5.19 µM) | 6.25 (≈ 20.8 µM) | 6.25 (≈ 20.8 µM) | 73 | 12.5 (≈ 41.6 µM) | 6.25 (≈ 20.8 µM) | 29 | 15 |  |  |  |  |  |  |  |
| O=C1C(Cl)=C(Cl)C(=O)c2ccccc21 [Dichlon] | 1.56 (≈ 6.87 µM) | 0.78 (≈ 3.44 µM) | 3.12 (≈ 13.7 µM) | 0.78 (≈ 3.44 µM) | 49 | 1.56 (≈ 6.87 µM) | 1.56 (≈ 6.87 µM) | 43 | 28 |  |  |  |  |  |  |  |
| O=C1C(Sc2ccccc2)=C(Sc2ccccc2)C(=O)c2ccccc21 | > 50 | 50 (≈ 134 µM) | > 50 | > 50 | 100 | > 50 | > 50 | 60 | 51 |  | Active | Active | inactive |  |  |  |
| O=C1C(Cl)=C(Sc2cccc3ccccc23)C(=O)c2ccccc21 | 6.25 (≈ 17.8 µM) | 6.25 (≈ 17.8 µM) | 50 (≈ 143 µM) | 50 (≈ 143 µM) | 69 | 50 (≈ 143 µM) | 50 (≈ 143 µM) | 22 | 0 |  |  |  |  |  |  |  |
| Clc1ccc(COC(Cn2ccnc2)c2ccc(Cl)cc2Cl)c(Cl)c1 (stereo not given) [MICONAZOLE] | < 0.78 |  | 12.5 (≈ 30 µM) | 25 (≈ 60.1 µM) |  | 12.5 (≈ 30 µM) |  |  |  |  |  |  |  |  |  |  |
| O=c1c2[nH]c3ccc4ccccc4c3sc=2c(=O)c2ccccc12 | > 50 | 50 (≈ 152 µM) | > 50 | > 50 | 42 | > 50 | > 50 | 19 | 12 |  |  |  |  |  |  |  |
| COc1cccc(SC2=C(Cl)C(=O)c3ccccc3C2=O)c1 | 3.12 (≈ 9.43 µM) | 3.12 (≈ 9.43 µM) | 25 (≈ 75.6 µM) | 25 (≈ 75.6 µM) | 74 | 25 (≈ 75.6 µM) | 25 (≈ 75.6 µM) | 48 | 39 |  |  |  |  |  |  |  |
| COc1ccc2[nH]c3c(=O)c4ccccc4c(=O)c=3sc2c1 | 50 (≈ 162 µM) | > 50 | > 50 | > 50 | 77 | > 50 | > 50 | 20 | 8.5 |  |  |  |  |  |  |  |
| O=c1c2[nH]c3ccccc3sc=2c(=O)c2ccccc12 | > 50 | 50 (≈ 179 µM) | > 50 | > 50 | 42 | > 50 | > 50 | 6.5 | 5.5 |  |  |  |  |  |  |  |
| C[C@@H]1[C@H](O)[C@@H](C)/C=C/C=C/C=C/C=C/C=C/C=C/C=C/[C@H](O[C@@H]2O[C@H](C)[C@@H](O)[C@H](N)[C@@H]2O)C[C@@H]2O[C@](O)(C[C@@H](O)C[C@@H](O)[C@H](O)CC[C@@H](O)C[C@@H](O)CC(=O)O[C@H]1C)C[C@H](O)[C@H]2C(=O)O [AMPHOTERICIN B] | 1.56 (≈ 1.69 µM) |  | 0.78 (≈ 0.844 µM) | 0.39 (≈ 0.422 µM) |  |  |  |  |  |  |  |  |  |  |  |  |
| OC(Cn1cncn1)(Cn1cncn1)c1ccc(F)cc1F [FLUCONAZOLE] | 0.5 (≈ 1.63 µM) | 2 (≈ 6.53 µM) | 1 (≈ 3.27 µM) | 1 (≈ 3.27 µM) |  | 2 (≈ 6.53 µM) | 2 (≈ 6.53 µM) |  |  |  |  |  |  |  |  |  |
| NYSTATIN |  | 13.2 | 3.5 | 7.8 |  |  |  |  |  |  |  |  |  |  |  |  |
| COc1cccc(SC2=C(Sc3cccc(OC)c3)C(=O)c3ccccc3C2=O)c1 | 50 (≈ 115 µM) | > 50 | > 50 | > 50 | 100 | > 50 | > 50 | 76 | 64 |  | Active | Active |  | 3.5 | 4.2 | 3.8 |
